# Source: PubChem BioAssay
# STAT1 inh – STAT1 signaling inhibitors, primary screen, cell-based, HTS, luciferase reporter | inhibition, % at 5.5 µM | 200,000 tested, 0.35% active | NIH 3T3 STAT1-luciferase reporter, IFN-gamma, luminescence;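 active means inhibition above a set limit, the mean inhibition across all tested compounds plus 3 SD, cut at about 34% in these data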;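 further: 0% = IFN-gamma with DMSO and 100% = IFN-gamma with 300 µM nifuroxazide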
# FLuc act counter – FLuc activators, initial screening, artefact control for FLuc-dependent activation tests, biochemical, ATPlite luminescence | Luciferin 4-monooxygenase (Photinus pyralis), P08659 | ATPlite luciferase biochemical, 10 min; 0 = ATP-free wells, 1 = DMSO control | activation factor at 10 µM | 200,000 tested, under 10 active | AID 1027, 2008;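 active means luciferase activation factor, scaled between plate controls, of at least 2 with compound at 10 µM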
# Target sequence (P08659 whole entry, looked up): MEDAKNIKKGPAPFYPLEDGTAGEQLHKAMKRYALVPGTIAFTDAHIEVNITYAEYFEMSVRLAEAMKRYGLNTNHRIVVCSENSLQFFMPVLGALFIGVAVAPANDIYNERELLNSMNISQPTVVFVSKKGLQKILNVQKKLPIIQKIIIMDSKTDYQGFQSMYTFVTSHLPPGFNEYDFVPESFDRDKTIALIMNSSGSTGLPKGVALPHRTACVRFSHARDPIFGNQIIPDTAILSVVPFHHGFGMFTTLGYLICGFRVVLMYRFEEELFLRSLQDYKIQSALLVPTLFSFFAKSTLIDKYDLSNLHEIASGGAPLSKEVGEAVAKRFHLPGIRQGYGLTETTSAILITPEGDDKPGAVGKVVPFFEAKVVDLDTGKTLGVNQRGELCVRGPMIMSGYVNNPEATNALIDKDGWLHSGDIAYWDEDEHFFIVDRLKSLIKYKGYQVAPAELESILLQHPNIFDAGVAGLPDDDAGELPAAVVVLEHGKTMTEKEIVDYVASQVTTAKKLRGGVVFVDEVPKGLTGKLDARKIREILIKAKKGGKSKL
#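 Material: luciferase plus luciferin reagent, cell-free. Medium: PBS buffer for ATP. Also added: ATP substrate, dispensed from a 10.24 µM working solution in PBS. Doses: test compounds dosed from 2 mM stocks in 100% DMSO. Incubation: 10 min post-reagent at room temperature. Technique: light output (luminescence). Read-out basis: luminescence gain marking luciferase activators.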
# STAT1 activator – STAT1 signaling activators, primary screen, cell-based, HTS, luciferase reporter; NIH 3T3 STAT1-luciferase reporter, IFN-gamma, luminescence; 100% = IFN-gamma alone, no compound; activation (% of control), % at 5.5 µM; 200,000 tested, 2.6% active;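 active means activation above the screen-wide mean activation plus 3 SD, cut at about 130% in these data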;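 further: raw ratio to IFN-gamma control signal so 100% means no change and 0% no light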
# STAT3 blocker – IL-6 driven STAT3 reporter inhibitors, primary screen, U3A cells, luciferase, luminescence, MLSCN library | IL-6 STAT3-luciferase reporter; host cell line lacks STAT1 | inhibition, % at 5.5 µM | 190,000 tested, 0.89% active;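 active means inhibition above the mean inhibition across all screened compounds plus 3 SD, cut at about 44% in these data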;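 further: 0% = DMSO only wells and 100% = 100 µM nifuroxazide control wells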
# FLuc inh counter – firefly luciferase enzyme inhibitors, primary screen, artefact control for luciferase-based inhibitor screens, biochemical, luminescence, ATPLite; AID 1006, 2008; inhibition, % at 10 µM; 200,000 tested, 1.5% active; 10 min;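 active means inhibition above about 50% when tested at 10 µM, limit read from the data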
# STAT3 activator – IL-6 driven STAT3 reporter potentiators, primary screen, U3A cells, luciferase, luminescence, MLSCN library; IL-6 STAT3-luciferase reporter; 100% = signal with IL-6 EC80 alone; 190,000 tested, 0.91% active; activation (% of control), % at 5.6 µM;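 active means activation above the screen-wide mean of compound activation plus 3 SD, cut at about 130% in these data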;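 further: 0% = background luminescence of wells with medium and substrate only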
#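 Test system: human U3A cells carrying STAT3-luciferase construct; control set: IL-6-only wells as 100% reference; timing: compound pre-incubation 1 h before IL-6, then 6 h stimulation at 37 °C; also added: IL-6 stimulus at 33 ng/mL final; evaluation: % activation versus median of IL-6-stimulated wells; detection: reporter luminescence signal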
# * marks the source's active call; other numbers are inactive results; · = not tested or not shown. Only some compounds are listed: those with a hit (about 4.9% of all), similar ones and a draw of the others.
SMILES,STAT1 inh,FLuc act counter,STAT1 activator,STAT3 blocker,FLuc inh counter,STAT3 activator
N/C(=N\OC(=O)c1ccccc1Cl)c1ccccn1,78*,0.1,31,69*,93*,46
COc1ccc(C2CC(=O)c3c([nH]c(C(=O)OC(C)C)c3C)C2)cc1OC (stereo not drawn),-1,1,100,-1,-1,104
O=C(Nc1ccc(Cl)cc1)c1ccc2nsnc2c1,-57,0.8,150*,6,16,101
Oc1ccc(Nc2nc(-c3cccs3)cs2)cc1,10,1,91,11,-4,93
COc1cc(/C=N/NC(=O)c2cccc([N+](=O)[O-])c2)ccc1OCc1ccccc1,-2,1,102,19,1,89
CCOC(=O)c1sc(-c2ccccc2)cc1NC(=O)Nc1ccccc1,1,1,99,13,3,91
CC(C)(C)c1ccc(-c2noc(CCC(=O)NCC3CCCO3)n2)cc1 (stereo not drawn),11,0.4,90,42,64*,68
c1ccc(-c2onc3cc4c(cc23)OCCO4)cc1,-52,0.8,146*,3,22,101
Cc1ccnc2nc(C(=O)Nc3ccc4c(c3)OCO4)nn12,-8,0.5,107,24,51*,79
CCc1nnc(NC(=O)CSc2nc(-c3ccccc3)cc(-c3ccc(OC)cc3)c2C#N)s1,-3,1,103,-3,1,101
Cc1ccc(Nc2nc3ccccc3c(=O)s2)cc1C,13,1,88,6,-4,99
COc1ccccc1NS(=O)(=O)c1cccc(NC(=O)Nc2ccccc2)c1,4,1.1,97,-3,-8,101
CCC(C(=O)NC1CCCCC1)N(Cc1cccs1)C(=O)c1snc(C(N)=O)c1N (stereo not drawn),5,1,96,-1,-3,101
CCN(CC)c1ccc(N=Cc2ccccc2[N+](=O)[O-])cc1,4,0.3,97,0,66*,105
C(=C\c1nnc2c3ccccc3ncn12)/c1ccccc1,-54,0.8,148*,-49,17,145*
Cc1cc(O)c(/C=N/Nc2ccccc2)c(=O)o1,13,0.5,88,13,51*,94
C=CCc1cccc2cc(C(=O)N3CCN(c4ccccn4)CC3)c(=O)oc12,1,1,99,7,-2,100
O=c1oc(-c2ccco2)nc2sc3c(c12)CCCC3,2,0.2,95,6,79*,98
Brc1ccc(-c2csc(NC3=NCCCCC3)n2)cc1,-38,1,134*,-6,-4,106
c1ccc(OCc2nc(-c3ccccc3)no2)cc1,-46,0.9,142*,6,7,97
COc1ccc(CCN(C)S(=O)(=O)c2ccc(Cl)nc2)cc1OC,3,1,96,7,-4,100
Cc1cc(/C=C(\C#N)C(=O)NC2CCCCCC2)c(C)[nH]1,-17,1,115,1,3,104
Cc1cc(/C=C2/C(=O)NN(c3ccccc3)C2=O)c(C)n1-c1ccc(O)cc1,-21,0,119,28,95*,77
O=C1C2C3CCC(C3)C2C(=O)N1c1ccc(OS(=O)(=O)c2ccccc2)cc1 (stereo not drawn),-44,0.9,137*,0,10,104
CCC(C)/C(C)=N/NC(=O)c1ccc(CSc2nc3ccccc3s2)cc1 (stereo not drawn),-33,1,130*,-20,-3,119
SMILES,STAT1 inh,FLuc act counter,STAT1 activator,STAT3 blocker,FLuc inh counter,STAT3 activator
O=C(/C=C/Nc1cccc([N+](=O)[O-])c1)c1ccco1,-31,·,128,-21,·,127
CSc1ccc(/C=C/C(=O)NC(=O)c2ccccc2O)cc1,3,0.1,96,26,86*,79
CC(C)c1nnc(NC(=O)c2ccc(N3C(=O)CCC3=O)cc2)s1,-40,1,136*,-8,0,111
Cc1c(/C=C/C(=O)c2ccc(Cl)s2)cnn1C,-7,0.4,106,10,62*,94
Cc1cccc(Nc2nc(-c3ccncc3)cs2)c1,-34,1,130*,-1,0,112
O=C(Nc1cnc2ccccc2c1)c1cccnc1,-38,0.9,134*,22,11,89
CCCN=Cc1sc2ccc(OCC)cc2c1O,-33,0.9,130*,15,10,90
Cc1ccccc1N1C(=O)CC1(C#N)c1ccc(OCc2ccccc2)cc1 (stereo not drawn),-10,1,109,-11,-1,112
O=C(/C=C\Nc1ccccn1)c1ccc(Cl)cc1,56*,0.1,50,100*,91*,21
CCCc1ccc(-c2cc(C(=O)NC3=NCCS3)c3ccccc3n2)cc1,-15,0.2,114,-7,85*,102
Clc1cccc(Nc2nc(-c3ccncc3)cs2)c1,-16,1,114,-2,-4,103
C/C(Cl)=C/CSc1nn2c(=O)c3ccccc3nc2s1,-9,0.8,109,12,17,89
CCCOc1ccc(C(=O)Nc2ccccc2[N+](=O)[O-])cc1,-44,·,140*,26,·,84
CC(OC(=O)Cc1c(F)cccc1Cl)C(=O)NCCC1=CCCCC1 (stereo not drawn),0,1,100,-4,0,101
CN1c2ccccc2C(O)=C(C(=S)Nc2ccc(Cl)cc2)S1(=O)=O,9,0.7,92,5,30,101
CC(=O)Nc1sc(N/N=C\c2ccco2)nc1-c1cccs1,-8,0.9,107,-20,5,119
CCN(CC)S(=O)(=O)c1cc(NC(=O)c2ccc(Br)s2)ccc1C,-41,0.9,138*,19,13,91
COc1ccc(C(=O)N2N=C(c3cccc(OC)c3)CC2(O)C(F)(F)F)cc1 (stereo not drawn),3,1,98,-6,-3,103
CC(C)C(=O)Nc1ccc(NC(=O)c2cccc(F)c2)cn1,-22,1,120,22,-3,84
COc1ccc(NC(=O)C(NC(=O)c2ccc(=O)[nH]c2)c2ccc(OC)cc2)cc1 (stereo not drawn),-6,1,105,-7,-4,109
Cc1ccccc1S(=O)(=O)Nc1nc2ccccc2nc1Cl,-7,1,105,-9,2,108
